Compound activity as filed in PubChem BioAssay.
This is a sample that favours compounds with a hit; in the whole collection about 2% have one here.
CAL PDZ FP-1: human CAL PDZ-peptide interaction inhibition | Q9HD26 | purified CAL PDZ, TMR-peptide fluorescence polarization, 1 h | inhibition, % at 20 µM | hit rate 0.02% among 330,000;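 active means highest replicate inhibition of at least 40%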
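Control set: unlabelled peptide and DMSO controls / Material: purified CerCALP PDZ construct / Timing: 1 h incubation at room temperature before polarization reading / Doses: 20 µM, one dose / Detection: fluorescence polarization (mP)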
dFosB act-1: enhances mouse delta FosB homodimer DNA binding | P13346 | purified delta FosB, TAMRA-CDK5 oligo fluorescence polarization; percent of positive-control signal above neutral wells | activation, % at 25 µM | hit rate 0.99% among 340,000 | AID 493131;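 active means mean activation above about 17%, with every replicate also reaching it, limit read from the data, passing the limit was not always enough; inconclusive means only one of the two conditions met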
Target sequence (P13346 whole entry, looked up): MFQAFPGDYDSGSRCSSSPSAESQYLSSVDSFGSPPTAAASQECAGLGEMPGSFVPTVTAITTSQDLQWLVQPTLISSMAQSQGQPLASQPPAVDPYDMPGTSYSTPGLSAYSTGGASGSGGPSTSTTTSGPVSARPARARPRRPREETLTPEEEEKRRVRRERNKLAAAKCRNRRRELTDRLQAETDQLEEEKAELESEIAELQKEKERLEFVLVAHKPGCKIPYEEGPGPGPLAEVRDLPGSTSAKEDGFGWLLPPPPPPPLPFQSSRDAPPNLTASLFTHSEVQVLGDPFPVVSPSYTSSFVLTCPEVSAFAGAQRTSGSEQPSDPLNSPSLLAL
CAL PDZ FP-2: CAL PDZ (human) peptide binding inhibition. Q9HD26. purified CAL PDZ, TMR-peptide fluorescence polarization, 1 h. inhibition, % at 24.9 µM. hit rate 0.92% among 300,000. AID 602252;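 active means mean inhibition of at least 30% with at least half of replicates also reaching 30%; inconclusive means no clear call, values can overlap the other calls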
S100A4 inh HTS: S100A4-myosin IIA interaction inhibition. inhibition, % at 10.7 µM. hit rate 0.14% among 360,000. S100A4/TAMRA-MyoIIA peptide fluorescence polarization. P26447;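 active means mean inhibition of at least 70% across replicates, with every replicate also reaching that level; inconclusive means mean inhibition reaches 70% but some replicates fall short; inactive means mean inhibition below 70%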
Target sequence (P26447 whole entry, looked up): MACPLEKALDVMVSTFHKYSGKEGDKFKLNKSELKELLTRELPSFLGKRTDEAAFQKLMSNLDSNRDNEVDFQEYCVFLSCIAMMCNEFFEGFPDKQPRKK
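Assay system: human S100A4 monomer with TAMRA-labelled myosin IIA peptide / Buffer or medium: Calcium-containing HEPES buffer, pH 7.2 / Reagent: TAMRA-labelled myosin IIA heavy-chain peptide probe, 5 nM / Compound: one dose per compound / Timing: polarization read 5 min after assay mix addition, stable 5–60 min / Benchmarks: neutral control DMSO, positive control TFP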
C2C12 statin: suppressors of simvastatin-induced myotoxicity in C2C12 myotubes. hit rate 0.78% among 330,000. rescue of ATP level, % at 7.49 µM. AID 602340. ATP luminescence, 48 h; scaled: DMSO 0, geranylgeraniol control 100;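 active means mean ATP rescue above about 67%, or every replicate alone reaching that limit, limit read from the data, passing the limit was not always enough; inconclusive means no clear call, values can overlap the other calls; inactive means mean under the limit and some replicate under it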;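 further: myotubes were challenged with 10 µM simvastatin during compound exposure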
CDK5 inh: inhibitors of human CDK5/p35 kinase; Recombinant CDK5/p35, ADP-Glo luminescence, 60 min; inhibition, % at 10 µM; hit rate 0.01% among 330,000; AID 488839;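 active means highest replicate inhibition of at least 50% and at least 75% of replicates reaching 50%; inconclusive means only one of the two criteria met; inactive means both criteria failed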
dFosB act-2: enhances mouse delta FosB homodimer binding to DNA | activation, % at 24.9 µM | purified delta FosB, TAMRA-CDK5 oligo fluorescence polarization; normalised: neutral wells 0, positive control 100 | 2,400 tested, under 10 active | shares compounds with dFosB act-1;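 active means highest replicate activation at or above 34% and every replicate reaching that threshold; inconclusive means meets only one of the two criteria; inactive means meets neither criterion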;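 further: higher polarization means more probe DNA bound by delta FosB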
Of the large screens only hits and unclear results are named; the others gave an inactive call (follow-up assays come after a bar, where shown).

CCOc1cccc(/C=C2/NC(=O)N(CC(=O)Nc3cccc(C)c3)C2=O)c1O	dFosB act-1 23 | dFosB act-2 inactive
Cc1ccc(COc2cccc(/C=N/NC(=O)c3nnn(-c4nonc4N)c3C)c2)cc1	dFosB act-1 53 | dFosB act-2 inactive
CCOc1cccc(-c2c(C(=O)N/N=C/c3ccc(C)s3)nnn2-c2nonc2N)c1	none
COC(=O)c1nn(-c2ccccc2)nc1-c1nn(-c2ccccc2)nc1C(=O)OC	dFosB act-1 23 (no result: S100A4 inh HTS) | dFosB act-2 inactive
CCOC(=O)C(=CNc1cc(C)nn1-c1ccccc1)C(=O)OCC	none
Cc1ccc2occ(/C=N/NC(=O)c3ccc(O)cc3)c(=O)c2c1	dFosB act-1 52 | dFosB act-2 inactive
CCOc1ccc(-c2c(C(=O)N/N=C/c3sccc3C)nnn2-c2nonc2N)cc1	dFosB act-1 22 | dFosB act-2 inactive
O=C(CCc1ccccc1)Nc1nc2n(n1)C(c1ccccc1)CC(=O)N2 (stereo not given)	dFosB act-1 27 | dFosB act-2 inactive
O=C(O)c1cc(NC(=O)c2cccc(N3C(=O)c4ccccc4C3=O)c2)cc(C(=O)O)c1	none
COc1ccc(N2C(=O)CC(NNC(=O)c3ccc(Br)s3)C2=O)cc1 (stereo not given)	dFosB act-1 45 (no result: C2C12 statin) | dFosB act-2 inactive
Cc1ccc(C)c(NS(=O)(=O)c2ccccc2C)c1	none
O=C(COC(=O)c1cc([N+](=O)[O-])ccc1NCCO)Nc1cccc(S(=O)(=O)N2CCCC2)c1	dFosB act-1 31 | dFosB act-2 inactive
C/C(=N\Nc1cc(C)nc(NCc2ccccc2)n1)c1ccc([N+](=O)[O-])cc1	dFosB act-1 30 (no result: C2C12 statin) | dFosB act-2 inactive
CCc1noc(C)c1C(=O)N1CCN(S(=O)(=O)c2ccc(Cl)cc2)CC1	none
COc1ccc(S(=O)(=O)N2CCOCC2)cc1NC(=O)c1cccc2c(=O)c(C)c(-c3ccccc3)oc12	dFosB act-1 45.5 | dFosB act-2 inactive
CCCOc1ccc(-c2c(C(=O)N/N=C/c3ccc(C)cc3)nnn2-c2nonc2N)cc1	none (no result: CAL PDZ FP-1, dFosB act-1, CAL PDZ FP-2, CDK5 inh)
COc1ccc(Cn2c(=O)[nH]c3cc(C(=O)N4CCN(c5ccccc5OC)CC4)ccc3c2=O)cc1	none (no result: S100A4 inh HTS)
Cn1c(SCC(=O)N2c3ccccc3Sc3ccccc32)nc2ccccc21	none (no result: C2C12 statin)
O=C(Cn1cnc2c(nnn2-c2cccc(F)c2)c1=O)Nc1ccc2c(c1)OCCO2	dFosB act-1 inconclusive
CCCn1c(SCC(=O)NCC(=O)Nc2ccc(F)c(F)c2F)nc2ccccc2c1=O	dFosB act-1 25.8 | dFosB act-2 inactive
Cc1ccc(S(=O)(=O)N2CCN(c3ncccn3)CC2)c(C)c1	none
Cc1noc(C)c1S(=O)(=O)N(C)C[C@@H]1Oc2ccc(NC(=O)C3CCCCC3)cc2CC(=O)N([C@@H](C)CO)C[C@H]1C	none (no result: CAL PDZ FP-1, dFosB act-1, CAL PDZ FP-2, CDK5 inh)
CC(=O)N1c2ccc(S(=O)(=O)N3CCC(C(=O)Nc4ccccn4)CC3)cc2CC1C (stereo not given)	none
CCCn1c(-c2ccc(OC)cc2)nc2ccccc21	none (no result: S100A4 inh HTS)
O=C(N/N=C/c1ccccn1)c1cc(-c2ccc3ccccc3c2)n[nH]1	dFosB act-1 19 (no result: C2C12 statin) | dFosB act-2 inactive
CC(C)(C)c1cc(C2COC(=O)COCCOCC(=O)OCCOCCO2)cc(C(C)(C)C)c1O (stereo not given)	none (no result: C2C12 statin)
O=C(NCC(c1ccc(F)cc1)N1CCOCC1)c1ccccc1F (stereo not given)	none (no result: C2C12 statin)
COc1ccc(-c2cc(C(=O)Nc3ccccc3N3CCOCC3)c3ccccc3n2)cc1OC	dFosB act-1 26.8 | dFosB act-2 inactive
O=C(N/N=C/C=C\c1ccccc1[N+](=O)[O-])c1cc(-c2ccc3ccccc3c2)n[nH]1	dFosB act-1 25 | dFosB act-2 inactive
CC(=O)Nc1ccc(NC(=O)Cn2c(=O)n(-c3ccc(F)cc3)c(=O)c3oc4ccccc4c32)cc1	dFosB act-1 20.7 (no result: C2C12 statin) | dFosB act-2 inactive
CCOC(=O)N1CCN(S(=O)(=O)CCNC(=O)c2ccc(F)cc2)CC1	none
